The values that follow come from ChEMBL document CHEMBL1129783, “Synthesis and modeling studies with monocyclic analogues of mycophenolic acid” (J Med Chem, 1996).

The subject of assay [1] is L1210. The assay can be described thus: Inhibitory activity of compound against L1210 leukemia cells in tissue culture. It counts as functional, cell-based. The settings on record: Mus musculus. The essentials:
(§1)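 L1210 leukemia cells in tissue culture were exposed for 48 h to compounds dissolved in DMSO, at up to 100 μM (highest concentration tested). Read-out was growth inhibition, reported as IC50 or as percent inhibition at 100 μM.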

Another assay relates to A549. The assay can be described thus: Inhibitory activity of compound against human A549 lung carcinoma cell line. It counts as functional, cell-based.
The next assay concerns A121. The assay can be described thus: Inhibitory activity of compound against human A121 ovarian cell line. In kind it is functional, cell-based.
For assay [2], the system named is HT-29. The assay can be described thus: Inhibitory activity of compound against HT-29 human colon adenocarcinoma cell line; […]. In kind it is functional, cell-based.
The subject of the next assay is MCF7. The assay can be described thus: Inhibitory activity of compound against human MCF-7 breast adenocarcinoma cell line. It counts as functional, cell-based.
The subject of assay [3] is HT-29. The assay can be described thus: Inhibitory activity of compound against HT-29 human colon adenocarcinoma cell line. In kind it is functional, cell-based.
In assay [4] the test system is L1210. The assay can be described thus: Inhibitory activity of compound against L1210 leukemia cells in tissue culture at 100 uM. It counts as functional. The settings on record: Mus musculus. The method, boiled down:
as §1

With `COC(=O)c1cc(C)c(OC)c(C/C=C(\C)CCC(=O)O)c1O`, the IC50 in the assay with L1210 [1] is > 100 µM.
As for `COc1ccc(C(C)=O)c(O)c1C/C=C(\C)CCC(=O)O`, the IC50 in the assay on A549 is > 32.5 µM; with A121, > 32.5 µM; in the assay with HT-29 [2], “Not Active”; with L1210 [1], > 100 µM; in the assay on MCF7, > 32.5 µM.
In the case of `COc1ccc(C(N)=O)c(O)c1C/C=C(\C)CCC(=O)O`, the IC50 result in the assay with HT-29 [2] is “Not Active”; in the assay on L1210 [1] it was > 100 µM.
For `COc1c(Cl)cc(C(N)=O)c(O)c1C/C=C(\C)CCC(=O)O`, the IC50 in the assay on L1210 [1] was > 100 µM.
On the same count and under the same terms, to `COc1c(C)cc(C(N)=O)c(O)c1C/C=C(\C)CCC(=O)O` belongs > 100 µM.
Take `COC(=O)c1cc(Cl)c(OC)c(C/C=C(\C)CCC(=O)O)c1O`: half-maximal inhibition with L1210 [1] (IC50) was put at 61 µM.
Turning to `COc1c(C)c2c(c(O)c1C/C=C(\C)CCC(=O)O)C(=O)OC2` [MYCOPHENOLIC ACID], the IC50 in the assay on HT-29 [3] was 0.4 µM; with L1210 [1], < 0.2 µM.
With `COc1c(Cl)cc(C(C)=O)c(O)c1C/C=C(\C)CCC(=O)O`, the inhibition at 100 µM in the assay on L1210 [4] was 21%.
Turning to `COc1c(C)cc(C(C)=O)c(O)c1C/C=C(\C)CCC(=O)O`, the 50% inhibitory concentration (IC50) in the assay with L1210 [1] was > 100 µM.
For `COC(=O)c1ccc(OC)c(C/C=C(\C)CCC(=O)O)c1O`, the 50% inhibitory concentration (IC50) entry was “Not Active” in the assay with HT-29 [2] and > 100 µM in the assay with L1210 [1].
